The subject of one test is KB. The test can be described thus: Cytotoxicity against human KB cells by colorimetric method. The test is classed as functional, cell-based. The method, boiled down:
(§1)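 Colorimetric cytotoxicity read-out, with ellipticine as the reference compound. Cell types: KB (oral human epidermal carcinoma), BC (human breast cancer), NCI-H187 (human small-cell lung cancer) and Vero (African green monkey kidney fibroblast). IC50 reported as mean ± SD, n = 3.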

For a further test, the system named is Human alphaherpesvirus 1. The test can be described thus: Antiviral activity against HSV1 by colorimetric method. The test is classed as functional, organism-based. A digest of the protocol:
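HSV-1 inhibition read by a colorimetric method, with acyclovir as the reference compound. IC50 reported as mean ± SD, n = 3.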

Another test has as its system Plasmodium falciparum. The test can be described thus: Antimalarial activity against Plasmodium falciparum K1 by microculture radioisotope assay. The test is classed as functional, organism-based. A digest of the protocol:
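Radioisotope microculture assay of P. falciparum K1 growth, with dihydroartemisinin as the reference antimalarial. IC50 reported as mean ± SD, n = 3.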

For a further test, the system named is NCI-H187. The test can be described thus: Cytotoxicity against human NCI-H187 cells by colorimetric method. The test is classed as functional, cell-based. The method, boiled down:
as §1

In a further test the test system is Vero. The test can be described thus: Cytotoxicity against African green monkey Vero cells by colorimetric method. The test is classed as cell-based. The note with it: Chlorocebus sabaeus. A digest of the protocol:
as §1

A short description of test [1]: Cytotoxicity against human BC cells by colorimetric method. The test is classed as functional, cell-based. The method, boiled down: as §1

Bounds are passed on as bounds.

As to `CCCCCCCc1cc(O)cc(OC(=O)c2c(CCCCCCC)cc(O)cc2O[C@@H]2O[C@H](CO[C@@H]3O[C@H](CO)[C@H](O)[C@H](O)[C@H]3O)[C@H](O)[C@H](O)[C@H]2O)c1`, the IC50 (commonly the point on the concentration scale where inhibition reaches its midpoint) is over 25 µM with KB; over 50 µM in the test with Human alphaherpesvirus 1; over 10 µM in the test with Plasmodium falciparum; over 25 µM in the test on NCI-H187; 32.1 µM in the test on Vero; 20.2 µM in test [1].

Regarding `CCCCCCCc1cc(O)cc(OC(=O)c2c(CCCCCCC)cc(O)cc2O[C@@H]2O[C@H](CO)[C@H](O)[C@H](O)[C@H]2O)c1`, the IC50 in the test on KB was over 25 µM; in the test on Human alphaherpesvirus 1, 7.2 µM; with Plasmodium falciparum it was over 10 µM; in the test on NCI-H187, 13.9 µM; with Vero it was 43.2 µM; in test [1], 4.4 µM.

On to `CCCCCCCc1cc(O)cc(OC(=O)c2c(O)cc(O)cc2CCCCCCC)c1`, for which the IC50 is 13 µM in the test on KB; over 100 µM in the test on Human alphaherpesvirus 1; 9.9 µM with Plasmodium falciparum; 13.6 µM with NCI-H187; 34.3 µM with Vero; 8.8 µM in test [1].

As to `CCCCCCCc1cc(O)cc(O[C@@H]2O[C@H](CO)[C@@H](OC)[C@H](O)[C@H]2O)c1`, the IC50 is over 50 µM in the test on KB; over 100 µM with Human alphaherpesvirus 1; over 25 µM in the test on Plasmodium falciparum; over 50 µM in the test with NCI-H187; over 100 µM in the test on Vero; over 50 µM in test [1].

As to `Nc1nc2c(ncn2COCCO)c(=O)[nH]1` [ACYCLOVIR], in the test with Human alphaherpesvirus 1, the IC50 turned out to be 10.2 µM.

`C[C@H]1[C@@H](O)O[C@@H]2O[C@@]3(C)CC[C@H]4[C@H](C)CC[C@@H]1[C@@]24OO3` [ARTENIMOL] registered an IC50 in the test with Plasmodium falciparum of 0.0039 µM.

`Cc1c2ccncc2c(C)c2c1[nH]c1ccccc12` [ELLIPTECINE]: the half-maximal inhibitory concentration (IC50) was found to be 1.99 µM in the test on KB, 1.71 µM in the test with NCI-H187, 10.2 µM with Vero and 0.49 µM in test [1].

These data come from ChEMBL document CHEMBL1149907, “Phenolic glycosides from the filamentous fungus Acremonium sp. BCC 14080” (J Nat Prod, 2008).
